The text below walks through data of publication PMC10187107 (Journal of Enzyme Inhibition and Medicinal Chemistry, 2023).

Several values for one entry are separate records, joined by “and”; a condition that tells them apart may be missing. Equal entries are not always repeated.

The target in one data set is T1, h3β-HSD2 (Homo sapiens, UniProt P26439).
T1 sequence (P26439 1-372): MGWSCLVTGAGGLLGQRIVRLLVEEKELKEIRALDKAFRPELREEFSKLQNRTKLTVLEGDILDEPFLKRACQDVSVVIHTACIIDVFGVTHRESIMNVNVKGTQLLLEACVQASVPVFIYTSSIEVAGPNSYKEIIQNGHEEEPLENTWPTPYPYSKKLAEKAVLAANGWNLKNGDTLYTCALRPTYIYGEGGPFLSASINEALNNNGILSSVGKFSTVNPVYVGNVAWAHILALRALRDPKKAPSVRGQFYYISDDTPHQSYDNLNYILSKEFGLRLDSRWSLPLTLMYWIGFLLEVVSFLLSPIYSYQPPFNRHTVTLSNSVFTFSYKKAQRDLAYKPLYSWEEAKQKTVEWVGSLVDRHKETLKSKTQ
As to the kind of experiment: h3β-HSD2 activity, conversion of P5 to P4 in KGN cell homogenate. In kind it is biochemical. The conditions noted are these: for Residual h3β-HSD2 activity: 100 µM chemical, relative to DMSO control; for IC50: IC50, human 3β-HSD2, KGN cell homogenate, 0.2 µM P5, 0.2 mM NAD+, 30 min; for Mode action: human 3β-HSD2, vs. P5, mixed model and Lineweaver-Burk plot.

In another data set the target is T2, r3β-HSD1 (Rattus norvegicus, UniProt P22071).
T2 sequence (P22071 1-373): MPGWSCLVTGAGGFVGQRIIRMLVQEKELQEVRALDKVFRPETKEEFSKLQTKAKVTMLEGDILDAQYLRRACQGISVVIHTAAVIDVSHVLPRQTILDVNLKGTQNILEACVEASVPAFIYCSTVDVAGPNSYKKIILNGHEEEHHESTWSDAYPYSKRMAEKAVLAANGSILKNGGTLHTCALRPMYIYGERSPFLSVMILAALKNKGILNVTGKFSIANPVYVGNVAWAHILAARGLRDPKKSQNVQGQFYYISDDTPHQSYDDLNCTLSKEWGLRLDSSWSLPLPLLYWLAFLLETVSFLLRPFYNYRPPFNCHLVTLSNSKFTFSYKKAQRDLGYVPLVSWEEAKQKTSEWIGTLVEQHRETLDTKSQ
As to the kind of experiment: r3β-HSD1 activity, conversion of P5 to P4 in rat testicular microsome. The conditions noted are these: for Residual r3β-HSD1 activity: 100 µM chemical, relative to DMSO control; for IC50: IC50, rat 3β-HSD1, testicular microsome, 0.2 µM P5, 0.2 mM NAD+, 30 min; for increase of inhibitory effect relative to CUR: r3β-HSD1; for Mode action: rat 3β-HSD1, vs. P5, mixed model and Lineweaver-Burk plot. The data set is classed as biochemical. A digest of the protocol:
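Testes came from 90-day male Sprague-Dawley rats. Microsomes were isolated from homogenate in 0.25 M sucrose PBS (pH 7.2) by spins at 700, 14,500 and twice 105,000 ×g. Reactions used 5 µg microsomal protein, 0.2 µM P5 and 0.2 mM NAD+ in PBS for 30 min. […] P4 by HPLC-MS/MS with T-d5 internal standard; n = 4.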

The subject of a further data set is human KGN cells. As to the kind of experiment: P4 output in human KGN cells under basal and FSK-stimulated conditions. In kind it is cell-based. To be noted: basal condition, 24 h. An outline of the steps: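 KGN human granulosa-like cells grown in DMEM/F12 with 10% FBS and 1% antibiotics at 37 °C, 5% CO2. Seeded at 1 × 10^6 cells/well and treated for 24 h with 0, 10, 20 or 40 µM test compound, either without forskolin (basal) or with 10 µM forskolin. P4 in the medium was quantified by HPLC-MS/MS. n = 4; one-way ANOVA with Dunnett's test vs control.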

The conditions of data set [1]: cited from earlier work.
The conditions of data set [2]: ref GuideChem; cited from earlier work.
A further data set concerns human 11β-HSD2. To be noted: cited from earlier work.
In the next data set the test system is human 17β-HSD3. To be noted: cited from earlier work.
In another data set the test system is human 11β-HSD1. To be noted: cited from earlier work.

The Km is the concentration of substrate that gives half-maximal velocity. The Ki is the dissociation constant of the complex between target and ligand, obtained from inhibition or displacement. A higher Ki goes with a looser hold on the target. As usually defined, the IC50 is the concentration needed to halve the response being measured. Broadly, the LogP is a log measure of how a compound divides between an organic and an aqueous phase.

Regarding `COc1cc(CCC(O)CC(O)CCc2ccc(O)c(OC)c2)ccc1O` (stereo not shown) [OHC, octahydrocurcumin], the “Residual h3β-HSD2 activity” value at h3β-HSD2 is reported as ≥ 50 % of the control.

As for `CC(=O)[C@H]1CC[C@H]2[C@@H]3CC=C4C[C@@H](O)CC[C@]4(C)[C@H]3CC[C@]12C` [P5, pregnenolone], the Km on h3β-HSD2 (read-out: apparent Km, substrate P5, h3β-HSD2, Michaelis-Menten kinetics) was found to be 3.08 ± 0.81 µM; on r3β-HSD1 (read-out: apparent Km, substrate P5, r3β-HSD1, Michaelis-Menten kinetics) it was 0.32 ± 0.1 µM.

Regarding `COc1cc(/C=C/C(O)=C/C(=O)/C=C/c2ccc(O)cc2)ccc1O` [DMC, demethoxycurcumin], on h3β-HSD2, affinity was put at a Ki of 3.85 µM, the “Residual h3β-HSD2 activity” value is < 25 % of the control, half-maximal inhibition (IC50) required 3.27 ± 0.38 µM and the Mode action entry is given as “Mixed”. Also, the “lowest concentration that markedly decreased basal P4 output” value in the data set on human KGN cells is 10 µM. For the same compound, on r3β-HSD1, affinity was put at a Ki of 2.18 µM, the “Residual r3β-HSD1 activity” value was < 20 % of the control, the IC50 came to 2.15 ± 0.27 µM and the “increase of inhibitory effect relative to CUR” value is given as 1 fold. Further, the Mode action result at r3β-HSD1 is on record as “Mixed”. Also, the half-lives in data set [1] was 2 to 4 h.

In the case of `COc1cc(CCC(=O)CC(=O)CCc2ccc(O)c(OC)c2)ccc1O` [THC, tetrahydrocurcumin], in data set [2], the log partition coefficient (LogP) is reported as 3.691. In addition, at h3β-HSD2, the “Residual h3β-HSD2 activity” value was ≥ 50 % of the control and 109 ± 19.2 µM corresponded to half-maximal inhibition (IC50). Besides, at r3β-HSD1, the “Residual r3β-HSD1 activity” value is listed as “around 50 % of the control” and the half-maximal inhibitory concentration (IC50) turned out to be 103 ± 11.6 µM.

For the compound `COc1cc(/C=C/C(=O)CC(=O)/C=C/c2ccc(O)c(OC)c2)ccc1O` [CUR, curcumin], in the data set with human 11β-HSD2, the IC50 was ~14.5 µM and 10 to 15 µM. Moreover, the 50% inhibitory concentration (IC50) in the data set on human 17β-HSD3 was ~67.3 µM and > 50 µM. The LogP in data set [2] is recorded as 3.37. In addition, at h3β-HSD2, the “Residual h3β-HSD2 activity” value is reported as < 25 % of the control and the Mode action result is recorded as “Mixed”. Also, in the data set with human 11β-HSD1, the IC50 is ~10 µM and 10 to 15 µM. Moreover, the “lowest concentration that markedly decreased basal P4 output” value with human KGN cells was 20 µM. At r3β-HSD1, the affinity corresponds to a Ki of 4.21 µM, the “Residual r3β-HSD1 activity” value is reported as < 20 % of the control, the concentration for half-maximal inhibition (IC50) was found to be 4.06 ± 1.1 µM and the Mode action result is reported as “Mixed”. In addition, the “higher potency to inhibit r3β-HSD1 than h3β-HSD2” value on r3β-HSD1 (r3β-HSD1 vs h3β-HSD2) was “about 3 fold”. In addition, the “clearance from the body” value in data set [1] is “rapid clearance”.

As to `O=C(/C=C/c1ccc(O)cc1)CC(=O)/C=C/c1ccc(O)cc1` [BDMC, bisdemethoxycurcumin], at h3β-HSD2, the inhibitory constant (Ki) turned out to be 1.12 µM, the “Residual h3β-HSD2 activity” value is given as < 25 % of the control, 1.68 ± 0.39 µM corresponded to half-maximal inhibition (IC50) and the Mode action entry is given as “Competitive”. Moreover, in the data set with human KGN cells, the “lowest concentration that markedly decreased basal P4 output” value is recorded as 10 µM. For the same compound, on r3β-HSD1, the Ki was 1.56 µM, the “Residual r3β-HSD1 activity” value is given as < 20 % of the control, half-maximal inhibition (IC50) was put at 1.22 ± 0.31 µM and the “increase of inhibitory effect relative to CUR” value is on record as 2 fold. In addition, on r3β-HSD1, the Mode action entry was “Mixed”. Besides, the half-lives in data set [1] was 2 to 4 h.
